The source of these data is ChEMBL document CHEMBL4043263, “Identification of selective 8-(piperidin-4-yloxy)quinoline sulfone and sulfonamide histamine H1 receptor antagonists for use in allergic rhinitis” (Bioorg Med Chem Lett, 2017).

By pKa is commonly meant the pH at which an ionisable group is half protonated. One may read the Kp as the ratio of the level in a tissue or fluid to that in plasma or blood. Broadly, the bioavailability is dose-corrected exposure relative to a reference, in per cent. As a reminder, the AUC(0-t) is the area under the concentration-time curve up to a stated or last time point.

The nature of data set [1]: Dissociation constant, pKa of the compound. The class given is physicochemical.
Data set [2] in a line: Ratio of drug level in brain to blood in CD Sprague-Dawley rat at 1 mg/kg, iv administered via bolus dose after 5 mins by LC-MS/MS analysis. Type of data set: ADME, organism-based. The following applies: brain and blood. An outline of the steps: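 Rats received a single intravenous bolus at 1 mg/kg. Brain and blood samples were taken 5 min after dosing. Brain concentration was expressed as ng/g tissue, and the brain:blood concentration ratio was calculated.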

Data set [3] is described as follows: Drug level in CD Sprague-Dawley rat brain at 1 mg/kg, iv administered via bolus dose measured after 5 mins by LC-MS/MS analysis. Type of data set: ADME, organism-based. The following applies: read-out: Drug uptake. An outline of the steps:
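Rats given a 1 mg/kg intravenous bolus; brain and blood sampled 5 min later. Reported as mean brain concentration (ng/g tissue) and brain:blood ratio.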

A short description of data set [4]: Permeability in MDCK cells. Type of data set: ADME, cell-based, Canis lupus familiaris. The following applies: dog, read-out: permeability. The essentials:
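Permeability measured across MDCK cell monolayers, reported in nm/s; n=3.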

The nature of data set [5]: Drug level in blood of ovalbumin-sensitized guinea pig model of histamine-induced allergic rhinitis. The class given is ADME, tissue-based, Cavia porcellus. The following applies: read-out: Drug uptake. The essentials: (§1)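 Arterial blood taken from guinea pigs immediately after nasal congestion was assessed, 4 or 25 h after an intranasal dose of 1 mg/mL solution (25 µL/nostril).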

Data set [6] in a line: Drug metabolism in human hepatocytes assessed as M15 formation by mass spectrometric analysis. The class given is ADME, cell-based, Hepatocyte.
Data set [7] in a line: Volume of distribution at steady state in CD Sprague-Dawley rat at 1 mg/kg, iv or 3 mg/kg, po by LC-MS/MS analysis. The class given is ADME, organism-based. The following applies: in vivo, read-out: Vdss. An outline of the steps:
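CD rats (n=4) received a 1 mg/kg intravenous dose of the dihydrochloride salt as a solution in H2O–PEG200–DMSO (50:45:5). Steady-state volume of distribution was taken from the intravenous blood profile and reported as the mean.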

The nature of data set [8]: Oral bioavailability in Beagle dog at 1 to 2 mg/kg administered via gavage by LC-MS/MS analysis. Type of data set: ADME, organism-based, Canis lupus familiaris. The following applies: in vivo. The essentials:
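Beagle dogs given oral doses of 1 mg/kg (n=2) or 2 mg/kg (n=2) in H2O–PEG200–DMSO (50:45:5). Bioavailability is the mean of the four animals, referenced to a 1 mg/kg intravenous dose.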

Data set [9] in a line: AUC (0 to last) in CD Sprague-Dawley rat at 3 mg/kg, po by LC-MS/MS analysis.
Data set [10] can be described thus: Blood clearance in Beagle dog at 0.5 mg/kg, iv administered via bolus dose or 1 mg/kg, po administered via gavage by LC-MS/MS analysis. Type of data set: ADME, organism-based, Canis lupus familiaris.
For data set [11], the system named is Liver. Kind of data set: Drug metabolism in mouse liver microsomes. Type of data set: ADME, microsome. The essentials:
(§2)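 Intrinsic clearance measured in vitro with liver microsomes from mouse, rat, dog and human; expressed as mL/min/g tissue.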
A general note: Liver microsomes are vesicles of endoplasmic reticulum, rich in cytochrome P450 enzymes.

Data set [12] is described as follows: Blood clearance in CD Sprague-Dawley rat at 1 mg/kg, iv or 3 mg/kg, po by LC-MS/MS analysis. The class given is ADME, organism-based. An outline of the steps:
(§3)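 CD rats dosed intravenously at 1 mg/kg (n=4) or orally at 3 mg/kg (n=3) as a solution in H2O–PEG200–DMSO (50:45:5). Blood clearance reported as mean and as % of liver blood flow; half-life taken from intravenous data.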

A short description of data set [13]: Elimination half life in Beagle dog at 0.5 mg/kg, iv administered via bolus dose or 1 mg/kg, po administered via gavage by LC-MS/MS analysis. Type of data set: ADME, organism-based, Canis lupus familiaris. The following applies: in vivo, read-out: beta t1/2 (converted).
Data set [14] can be described thus: Drug metabolism in human hepatocytes assessed as M11 formation by mass spectrometric analysis. The class given is ADME, cell-based, Hepatocyte.
Data set [15] in a line: Elimination half life in CD Sprague-Dawley rat at 1 mg/kg, iv by LC-MS/MS analysis. Type of data set: ADME, organism-based. The following applies: in vivo, read-out: beta t1/2 (converted). The essentials: as §3
Data set [16] is described as follows: Drug level in CD Sprague-Dawley rat brain at 300 mg/kg, po measured after 30 mins by LC-MS/MS analysis. As to conditions: read-out: Drug uptake; call rule not given here. The class given is ADME, organism-based. The essentials: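 Rats given a single 300 mg/kg oral dose; brain and blood sampled 30 min later. Reported as brain concentration (ng/g) and brain:blood ratio.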
The next data set concerns Rattus norvegicus. Kind of data set: Blood clearance in CD Sprague-Dawley rat at 1 mg/kg, iv or 3 mg/kg, po by LC-MS/MS analysis relative to liver blood flow. Type of data set: ADME, organism-based. The following applies: in vivo. The essentials: as §3
Data set [17] can be described thus: Drug metabolism in human hepatocytes assessed as M19 formation by mass spectrometric analysis. Type of data set: ADME, cell-based, Hepatocyte.
Data set [18] in a line: Drug metabolism in human hepatocytes assessed as M24 formation by mass spectrometric analysis. Type of data set: ADME, cell-based, Hepatocyte.
For data set [19], the system named is Liver. Kind of data set: Drug metabolism in dog liver microsomes. The class given is ADME, Canis lupus familiaris, microsome. An outline of the steps:
as §2

The nature of data set [20]: Bioavailability in sc dosed CD Sprague-Dawley rat by LC-MS/MS analysis. Type of data set: ADME, organism-based. As to conditions: in vivo. The essentials: (§4)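 Single rat dosed subcutaneously at 2 mg/kg in DMSO–PEG 200–water (5:45:50). Bioavailability estimated against intravenous data.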
Data set [21] in a line: Bioavailability in CD Sprague-Dawley rat at 2 mg/kg, sc by LC-MS/MS analysis. Type of data set: ADME, organism-based. The following applies: in vivo. The essentials:
as §4

Data set [22] has as its system Liver. In words: Drug metabolism in rat liver microsomes. The class given is ADME, microsome. An outline of the steps:
as §2

Data set [23] deals with Liver. In words: Drug metabolism in human liver microsomes. The class given is ADME, microsome. The essentials: as §2
The next data set in a line: in vivo. The following applies: CD Sprague-Dawley, rat, brain and blood, po, 300 mg/kg.
The nature of data set [24]: Drug uptake in arterial blood of ovalbumin-sensitized guinea pig model of histamine-induced allergic rhinitis at 1 mg/ml administered intranasally pretreated for 4 hrs followed by histamine challenge after 30 mins post atropine monohydrate hemisulfate addition. The class given is ADME, tissue-based, Cavia porcellus. As to conditions: in vivo, inhaled_or_intranasal, 0.5 h. An outline of the steps:
as §1

The next data set has as its system Canis familiaris. In words: Blood clearance in Beagle dog at 0.5 mg/kg, iv administered via bolus dose or 1 mg/kg, po administered via gavage by LC-MS/MS analysis relative to liver blood flow. The class given is ADME, organism-based, Canis lupus familiaris. As to conditions: in vivo.
The nature of data set [25]: Drug excretion in Beagle dog urine at 1 mg/kg, iv administered via bolus dose by LC-MS/MS analysis.
Data set [26] is described as follows: Volume of distribution at steady state in Beagle dog at 0.5 mg/kg, iv administered via bolus dose or 1 mg/kg, po administered via gavage by LC-MS/MS analysis. The following applies: in vivo, read-out: Vdss. The class given is ADME, organism-based, Canis lupus familiaris.
Data set [27] is described as follows: Drug absorption in CD Sprague-Dawley rat hepatic portal vein at 3 mg/kg, po. Type of data set: ADME, organism-based. As to conditions: read-out: Drug absorption. An outline of the steps:
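Rats given 3 mg/kg orally; the fraction of dose absorbed into the hepatic portal vein was calculated.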

Data set [28] can be described thus: Drug excretion in Beagle dog urine at 1 mg/kg, po administered via gavage by LC-MS/MS analysis. The class given is ADME, organism-based, Canis lupus familiaris. As to conditions: read-out: Drug excretion. An outline of the steps:
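Parent compound measured in urine of dogs after intravenous (1 mg/kg) or oral dosing; expressed as % of dose.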

The nature of data set [29]: Oral bioavailability in CD Sprague-Dawley rat at 10 mg/kg by LC-MS/MS analysis. Type of data set: ADME, organism-based. The following applies: in vivo. The essentials:
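Three rats dosed orally at 10 mg/kg in 0.5% hydroxypropylmethyl cellulose. Bioavailability is a lower-bound estimate because the terminal phase was poorly defined.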

Data set [30] in a line: Drug metabolism in human hepatocytes assessed as M26 formation by mass spectrometric analysis. The class given is ADME, cell-based, Hepatocyte.
Data set [31] is described as follows: Drug uptake in arterial blood of ovalbumin-sensitized guinea pig model of histamine-induced allergic rhinitis at 1 mg/ml administered intranasally pretreated for 24 hrs followed by histamine challenge after 30 mins post atropine monohydrate hemisulfate addition. The class given is ADME, tissue-based, Cavia porcellus. The following applies: in vivo, inhaled_or_intranasal, 0.5 h. The essentials: as §1

The compound `CCCCc1cc(OC2CCN(CCCNS(=O)(=O)CC)CC2)c2ncccc2c1` showed a pKa in [1] of 8.5.

Turning to `CCCCc1cc(OC2CCN(CCCS(=O)(=O)C(C)(C)C)CC2)c2ncccc2c1`, the Kp at 5 min in data set [2] worked out at 0.77. Further, the concentration at 5 min in data set [3] amounted to 133 ng/g. The pKa in [1] was 8.

`CCCCc1cc(OC2CCN(CCS(=O)(=O)CC)CC2)c2ncccc2c1` returned a pKa in data set [1] of 6.5.

In the case of `CCCCc1cc(OC2CCN(CCCCNS(=O)(=O)CC)CC2)c2ncccc2c1.Cl.Cl`, the Papp in [4] is 5.2 ×10⁻⁶ cm/s. Moreover, the concentration in [5] was 7 nM. Also, the Drug metabolism entry in data set [6] was “Metabolite_Detected”; with Liver [11] it was 3.7 mL/min/g; in [14], “Metabolite_Detected”; in data set [17] it was “Metabolite_Detected”; in data set [18], “Metabolite_Detected”; in the data set with Liver [19], 3.6 mL/min/g. Besides, the Drug metabolism with Liver [22] is 2.9 mL/min/g; in the data set on Liver [23], 1.4 mL/min/g; in data set [30], “Metabolite_Detected”. For the same compound, the Vd was 4.2 L/kg in data set [7] and 4.5 L/kg in [26]. The bioavailability in [8] is 5%; in data set [20], 45%; in [21] it was 45%; in [29], 4 to 9%. Besides, the AUC(0-t) in data set [9] came out at 62 ng·h/mL. The results for the clearance in [10] and in data set [12] were 20 mL/min/kg and 38 mL/min/kg, respectively. In addition, the half-life in data set [13] is 3.8 h; in data set [15] it was 1.8 h. The Kp at 5 min in [2] is 0.1. The concentration at 0.5 h in [16] turned out to be 14500 ng/g. Also, the results for the CL with Rattus norvegicus and in the data set with Canis familiaris were 45% and 65%, respectively. For the same compound, the partition ratio (Kp) at 0.5 h in the data set “in vivo” was 11. Besides, the Drug uptake result in [24] and in [31] was “Active” in each case. Moreover, the dose excreted in [25] is less than 1%; in data set [28], less than 0.1%. The concentration at 5 min in data set [3] is 26 ng/g. The Fa in data set [27] is 13 to 16%.

For the compound `CCCCc1cc(OC2CCN(CCCS(=O)(=O)CC)CC2)c2ncccc2c1.Cl.Cl`, the AUC(0-t) in data set [9] stood at 568 ng·h/mL. The partition ratio (Kp) at 5 min in data set [2] was determined as 0.09. Further, the concentration at 5 min in [3] was 62 ng/g. Also, the pKa in [1] came out at 7.9.
